Measurements collected from several papers.
Lines come from different studies, so protocols differ.
PDGFRA D842V: Platelet-derived growth factor receptor alpha (PDGFRA, Homo sapiens, UniProt P16234, D842V)
PDGFRA: Platelet-derived growth factor receptor alpha (PDGFRA, Homo sapiens, UniProt P16234)
PDGFRA V561D: Platelet-derived growth factor receptor alpha (PDGFRA, Homo sapiens, UniProt P16234, V561D)

CCCOc1ccc(OC)c(F)c1C(=O)c1ccc(C(=O)N[C@@H]2CNC[C@H]2NC(=O)c2ccc3[nH]ncc3c2)cc1
remaining activity (PDGFRA D842V; enzyme activity, inhibitor; 10 µM): 12%

COc1cc2ncnc(Nc3ccc(Oc4ccccc4)c(C)c3C)c2cc1OC
inhibition (PDGFRA D842V; enzyme activity, inhibitor; 1 µM): 3%

Oc1ccc(-c2nc(-c3ccncc3)c(-c3ccc(F)cc3)[nH]2)cc1
remaining signal (PDGFRA; cell-free assay; 0.5 µM): 98.8%

COc1ccc2cc(OCC3(C(=O)O)CN(C(=O)c4ccc(F)cc4)C3)ccc2c1
remaining binding (PDGFRA; cell-free assay, competition with immobilised ligand; 1 µM): 100%

Cc1ccc(C(=O)NCc2ccsc2)cc1C#Cc1cn(C(C)C)c2ncnc(N)c12
activity vs control (PDGFRA; enzyme activity, inhibitor; 1 µM): 4%

CNC(=O)Nc1ccc2c(c1)[C@@]1(CC2)OC(=O)N(CC(=O)N(Cc2ccc(F)cc2)[C@@H](C)C(F)(F)F)C1=O
remaining binding (PDGFRA; cell-free assay, competition with immobilised ligand; 1 µM): 83%

COc1cc2ncnc(Nc3ccc(Oc4ccccc4)cc3C)c2cc1OC
inhibition (PDGFRA; enzyme activity, inhibitor; 1 µM): 9%

Cc1ccc(Nc2nccc(N(C)c3ccc4c(C)n(C)nc4c3)n2)cc1S(N)(=O)=O
remaining signal (PDGFRA; cell-free assay, inhibitor; 0.5 µM): 13.9%

CN([C@@H]1CCc2c(CC(=O)O)c3cc(S(C)(=O)=O)ccc3n2C1)S(=O)(=O)c1ccc(F)cc1
remaining binding (PDGFRA; cell-free assay, competition with immobilised ligand; 1 µM): 100%

FC(F)(F)Oc1cccc(-c2cnc3ccc(-c4ccncc4)nn23)c1
activity vs control (PDGFRA; enzyme activity, inhibitor, radiometric; 1 µM): 70%

Cc1cc(NC(=O)c2cccc3cc(-c4cccc5[nH]nc(N)c45)ccc23)ccc1F
activity vs control (PDGFRA D842V; enzyme activity, inhibitor; 0.1 µM): 28%

Nc1ncnc2occ(-c3ccc(NC(=O)Nc4cc(C(F)(F)F)ccc4F)cc3)c12
remaining activity (PDGFRA; enzyme activity, inhibitor; 20 µM): 0.05%

CC(C)(O)[C@H]1CC[C@H](Nc2ccc3ncc(-c4cccc(C(F)(F)F)c4)n3n2)CC1
remaining activity (PDGFRA; enzyme activity, inhibitor; 1 µM): 44.5%

O=C1Nc2ccc(Cl)cc2C1=Cc1cc(Cl)c(O)c(Cl)c1
remaining signal (PDGFRA; cell-free assay; 0.5 µM): 70.3%

N#CC1(c2ccccn2)CCN(Cc2cc(C(=O)N3CCCC3)c(=O)n3ccccc23)CC1
remaining binding (PDGFRA; cell-free assay, competition with immobilised ligand; 1 µM): 97%

CNC(=O)c1cc(Oc2ccc(NC(=O)Nc3ccc(Cl)c(C(F)(F)F)c3)cc2)ccn1
inhibition (PDGFRA D842V; enzyme activity, inhibitor; 10 µM): 99%

COc1cc(-c2cc(-c3ccc(N4CCNCC4)cc3)cnc2N)cc(OC)c1OC
inhibition (PDGFRA V561D; enzyme activity, inhibitor; 0.1 µM): 45%

CCN(CC)c1ccc(C2=NNC(=O)CC2C)cc1[N+](=O)[O-] (stereo not shown)
remaining activity (PDGFRA; enzyme activity, inhibitor; 10 µM): 91%

CN(C)C(=O)Cn1cc(-c2nc([C@@](C)(c3ccc(-c4cnc(N)nc4)cc3)C3CC3)no2)cn1
remaining binding (PDGFRA; cell-free assay, competition with immobilised ligand; 1 µM): 100%

Cc1ccc(NC(=O)c2ccc(C)c(C(F)(F)F)c2)cc1C#Cc1nn(C2CCC(O)CC2)c2ncnc(N)c12 (stereo not shown)
remaining activity (PDGFRA V561D; enzyme activity, inhibitor; 10 µM): 0%

C[C@@H]1CN(c2cc(-c3nn(C)c4ccc(OC5(C)CC5)cc34)ncn2)C[C@H](C)O1
remaining binding (PDGFRA; cell-free assay, competition with immobilised ligand; 1 µM): 83%

Cc1sc(C(=O)NC2COC2)cc1-n1cc(NC(=O)Nc2c(F)cccc2Cl)cn1
remaining activity (PDGFRA; enzyme activity, inhibitor; 10 µM): 114%

CN(C)c1ncnc(-c2ccc3nc(Nc4cc(CN5CCN(C(=O)CC(F)(F)F)CC5)ccn4)[nH]c3c2)c1Cl
remaining binding (PDGFRA; cell-free assay, competition with immobilised ligand; 1 µM): 61%

CC(C)(C)c1nc2c(s1)c1nc(N)ncc1c1ccc(NS(=O)(=O)c3c(F)cccc3F)c(F)c12
remaining activity (PDGFRA; enzyme activity, inhibitor, radiometric; 1 µM): 97%

N#CCCc1ccc2c(c1)-c1[nH]c3ccc([N+](=O)[O-])cc3c1CC(=O)N2
remaining signal (PDGFRA; cell-free assay; 0.5 µM): 87.4%

Cc1cnc(NC2CCOCC2)nc1-n1cnc(C(=O)NC(CN)c2cc(F)cc(Cl)c2)c1 (stereo not shown)
remaining activity (PDGFRA; enzyme activity, inhibitor, radiometric; 1 µM): 94%

CC/C(=N\NC(=O)NCc1cccc(O)c1)c1ccc(O)c(C)c1O
inhibition (PDGFRA V561D; enzyme activity, inhibitor; 0.1 µM): 0.9%

CN1CCN(c2cnc3c(C4CCN(C(=O)c5ccc(OC(F)(F)F)cc5N)CC4)ncnc3c2)CC1
remaining binding (PDGFRA; cell-free assay, competition with immobilised ligand; 1 µM): 100%
